Data on twelve compounds can be found in ChEMBL document CHEMBL3351273, “NRPS substrate promiscuity leads to more potent antitubercular sansanmycin analogues” (2014).

Values after ≈ are worked out from the molar mass of the structure shown.

Holding throughout (format): functional
Assay [1] concerns Mycobacterium tuberculosis. In words: Antibacterial activity against Mycobacterium tuberculosis H37Rv after 5 days by microplate Alamar Blue assay. Particulars: 120 h. In a few lines:
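M. tuberculosis H37Rv grown in 7H9; final inoculum 2 × 10^6 cfu/mL. Samples from 20 mg/mL DMSO stocks, 2-fold diluted in 7H9 without Tween 80, tested in triplicate at 37 °C. From day 5, Alamar Blue plus 5% Tween 80 went to a control well; whole plate dosed once bacteria-only well turned pink. Read visually 24 h later; MIC = lowest concentration preventing colour change.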

For a further assay, the system named is Pseudomonas aeruginosa. In words: Antibacterial activity against Pseudomonas aeruginosa 11 after 24 hrs by microdilution test. The settings on record: Pseudomonas aeruginosa, 11, 24 h. In short, it runs like this:
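CLSI broth microdilution; P. aeruginosa 11 grown in Mueller-Hinton broth, final inoculum 10^6 cells/mL. Samples from 20 mg/mL DMSO stocks, serially diluted, run in triplicate; sansanmycin A as positive control. Incubated 37 °C for 24 h, growth read by eye; MIC = lowest concentration completely inhibiting growth.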

For assay [2], the system named is Mycobacterium tuberculosis. Kind of assay: Ratio of sansanmycin A MIC to compound MIC for Mycobacterium tuberculosis H37Rv after 5 days by microplate Alamar Blue assay.

For the compound `C[C@@H]([C@H](NC(=O)[C@H](CC[S+](C)[O-])NC(=O)N[C@@H](Cc1c[nH]c2ccccc12)C(=O)O)C(=O)N/C=C1/C[C@@H](O)[C@H](n2ccc(=O)[nH]c2=O)O1)N(C)C(=O)[C@@H](N)Cc1cccc(O)c1` (stereo partly drawn), the MIC in assay [1] is more than 32 µg/mL; with Pseudomonas aeruginosa it was 16 µg/mL (≈ 18.2 µM).
As to `CSCC[C@H](NC(=O)N[C@@H](Cc1c[nH]c2ccccc12)C(=O)O)C(=O)N[C@H](C(=O)N/C=C1/C[C@@H](O)[C@H](n2ccc(=O)[nH]c2=O)O1)[C@H](C)N(C)C(=O)C1Cc2cccc(O)c2CN1` (stereo partly drawn), the MIC was more than 32 µg/mL in assay [1] and more than 64 µg/mL against Pseudomonas aeruginosa.
Regarding `CSCC[C@H](NC(=O)N[C@@H](Cc1c[nH]c2ccccc12)C(=O)O)C(=O)N[C@H](C(=O)N/C=C1/C[C@@H](O)[C@H](n2ccc(=O)[nH]c2=O)O1)[C@H](C)N(C)C(=O)C1Cc2cc(O)ccc2CN1` (stereo partly drawn), the values for the MIC (in assay [1]; with Pseudomonas aeruginosa) were 8 µg/mL (≈ 9.13 µM) and more than 64 µg/mL, respectively.
Consider `C[C@@H]([C@H](NC(=O)[C@H](Cc1ccccc1)NC(=O)N[C@@H](Cc1c[nH]c2ccccc12)C(=O)O)C(=O)N/C=C1/C[C@@H](O)[C@H](n2ccc(=O)[nH]c2=O)O1)N(C)C(=O)C1Cc2cccc(O)c2CN1` (stereo partly drawn), for which the MIC in assay [1] worked out at 16 µg/mL (≈ 17.9 µM); in the assay on Pseudomonas aeruginosa, 32 µg/mL (≈ 35.9 µM).
As for `C[C@@H]([C@H](NC(=O)[C@H](Cc1ccccc1)NC(=O)N[C@@H](Cc1c[nH]c2ccccc12)C(=O)O)C(=O)N/C=C1/C[C@@H](O)[C@H](n2ccc(=O)[nH]c2=O)O1)N(C)C(=O)C1Cc2cc(O)ccc2CN1` (stereo partly drawn), the values for the MIC (in assay [1]; with Pseudomonas aeruginosa) were 2 µg/mL (≈ 2.24 µM) and 8 µg/mL (≈ 8.97 µM), respectively. In assay [2], the Ratio is 8.
Take `CSCC[C@H](NC(=O)N[C@@H](Cc1ccc(O)cc1)C(=O)O)C(=O)N[C@H](C(=O)N/C=C1/C[C@@H](O)[C@H](n2ccc(=O)[nH]c2=O)O1)[C@H](C)N(C)C(=O)C1Cc2cccc(O)c2CN1` (stereo partly drawn): the results for the MIC (in assay [1]; against Pseudomonas aeruginosa) were more than 32 µg/mL and more than 64 µg/mL, respectively.
On the same counts, the results for `CSCC[C@H](NC(=O)N[C@@H](Cc1ccc(O)cc1)C(=O)O)C(=O)N[C@H](C(=O)N/C=C1/C[C@@H](O)[C@H](n2ccc(=O)[nH]c2=O)O1)[C@H](C)N(C)C(=O)C1Cc2cc(O)ccc2CN1` (stereo partly drawn) are 16 µg/mL (≈ 18.8 µM) and more than 64 µg/mL.
The matching figures for `C[C@@H]([C@H](NC(=O)[C@H](Cc1ccccc1)NC(=O)N[C@@H](Cc1c[nH]c2ccccc12)C(=O)O)C(=O)N/C=C1/C[C@@H](O)[C@H](n2ccc(=O)[nH]c2=O)O1)N(C)C(=O)[C@@H](N)Cc1cccc(O)c1`: 8 µg/mL (≈ 9.09 µM) and 32 µg/mL (≈ 36.4 µM).
In the case of `CSCC[C@H](NC(=O)N[C@@H](Cc1ccc(O)cc1)C(=O)O)C(=O)N[C@H](C(=O)N/C=C1/C[C@@H](O)[C@H](n2ccc(=O)[nH]c2=O)O1)[C@H](C)N(C)C(=O)[C@@H](N)Cc1cccc(O)c1`, the MIC (in assay [1]; in the assay with Pseudomonas aeruginosa) was 8 µg/mL (≈ 9.51 µM) throughout.
The compound `NNC(=O)c1ccncc1` [ISONIAZID] had a minimal inhibitory concentration (MIC) in assay [1] of 0.05 µg/mL (≈ 0.365 µM).
In turn, `CO[C@H]1/C=C/O[C@@]2(C)Oc3c(C)c(O)c4c(O)c(c(/C=N/N5CCN(C)CC5)c(O)c4c3C2=O)NC(=O)/C(C)=C\C=C\[C@H](C)[C@H](O)[C@@H](C)[C@@H](O)[C@@H](C)[C@H](OC(C)=O)[C@@H]1C` [RIFAMPIN] gave an MIC in assay [1] of 0.12 µg/mL (≈ 0.146 µM).
Turning to `CSCCC(NC(=O)NC(Cc1c[nH]c2ccccc12)C(=O)O)C(=O)NC(C(=O)N/C=C1\C[C@@H](O)[C@H](n2ccc(=O)[nH]c2=O)O1)C(C)N(C)C(=O)C(N)Cc1cccc(O)c1` (stereo partly drawn) [SANSANMYCIN A], the MIC in assay [1] came out at 16 µg/mL (≈ 18.5 µM); with Pseudomonas aeruginosa it was 4 µg/mL (≈ 4.63 µM).
